This is an account of results in article PMC7115534 (Peptides, 2009).

In brackets after ≈: the same amount, converted by molar mass. Read-outs that look alike come from different tables or passages of the source. Where a SMILES comes first, the peptide text is derived from it. The star is where a group is joined. Cbz = O=C(OCc1ccccc1)*; CH2F = FC* Some results are limits rather than exact numbers.

The subject of one series is Para-influenza-3 virus. As to the kind of experiment: Antiviral activity in Vero cells, para-influenza-3. It is filed as cell-based. The settings on record: read-out: EC50 Para-influenza-3 virus.
The subject of the next series is Reovirus-1. As to the kind of experiment: Antiviral activity in Vero cells, reovirus-1. It is filed as cell-based. The settings on record: read-out: EC50 Reovirus-1.
Another series has as its system Sindbis virus. As to the kind of experiment: Antiviral activity in Vero cells, Sindbis virus. To be noted: read-out: EC50 Sindbis virus. The series is classed as cell-based.
The next series concerns Punta Toro virus. As to the kind of experiment: Antiviral activity in Vero cells, Punta Toro virus. The settings on record: read-out: EC50 Punta Toro virus. It is filed as cell-based.
For a further series, the system named is Vero cells. To be noted: microscopic alteration of cell morphology.
The test system of another series is Influenza B. Description: Anti-influenza B activity in MDCK cells. To be noted: Influenza B virus. The series is classed as cell-based.
The test system of a further series is MDCK cells. The settings on record: microscopic alteration of cell morphology.
A further series is described as follows: in vitro. To be noted: dog.
Series [1] deals with Clematis montana lectin (CML). As to the kind of experiment: Hemagglutination inhibition assay. It is filed as biochemical. In outline:
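Sugars were serially diluted 2-fold and mixed with an equal volume of lectin at 8 hemagglutination units. After 30 min at room temperature, 2% rabbit erythrocyte suspension was added in U-bottom wells. Plates were read after 1 h. The endpoint was the minimum sugar concentration in the final mixture giving complete inhibition; lectin dilutions were made in 0.15 M NaCl.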

For the next series, the system named is L929 cells. Description: Effect of carbohydrates and caspase inhibitors on CML-induced L929 cell death. The series is classed as cell-based, murine. The settings on record: 24 h; for effect of carbohydrate pre-incubation on CML-induced L929 cell death: 1 pM CML pre-incubated with sugar at 37 °C for 30 min, MTT; for effect of caspase inhibitor on CML-induced L929 apoptosis: 20 μM, 1 h prior to CML. In outline: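 Murine L929 fibroblasts in DMEM with 10% FBS and nonessential amino acids at 37 °C, 5% CO2, were seeded at 1 × 10^5 cells/well for 24 h. Caspase inhibitors (pan-caspase z-VAD-fmk, caspase-3 z-DEVD-fmk, caspase-8 z-IETD-fmk; 20 μmol/l) were added 1 h before lectin, then cells were incubated 24 h. MTT was read at 490 nm as % growth inhibition versus control and blank; n = 5.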

Another series deals with HIV-1 (IIIB). The settings on record: CEM cells; cited from earlier work.
Another series relates to HIV-2 (strain ROD). To be noted: CEM cells; cited from earlier work.
Where [2] appears, read: read-out: Antiviral EC50 Influenza B MTS.
Setting [3] is: read-out: Antiviral EC50 Influenza B Visual CPE Score.

As to `Nc1ncnc2c1ncn2C[C@H](O)CO` [(S)-DHPA], the EC50 in the series on Para-influenza-3 virus, with Reovirus-1, in the series on Sindbis virus and in the series on Punta Toro virus was above 250 µM throughout. Further, in the series with Vero cells, the Minimum cytotoxic concentration was above 250 µM.
For the molecule `NC12CC3CC(CC(C3)C1)C2` [Amantadine], the half-maximal effective concentration (EC50) in the series with Influenza B (setting [2]) and in the series with Influenza B (setting [3]) was above 1000 µM throughout. In addition, the “Cytotoxicity Minimum cytotoxic concentration” value in the series on MDCK cells is above 1000 µM. In “in vitro”, this molecule came in with a CC50 above 1000 µM.
On to `OC[C@H]1O[C@H](O[C@@H]2C(O)O[C@H](CO)[C@@H](O)[C@@H]2O)[C@@H](O)[C@@H](O)[C@@H]1O` (stereo partly drawn) [Man-a(1,2)-Man], for which, in [1], the “inhibition of CML agglutination of rabbit erythrocytes (in words)” value (from here on “inhibition”) was “slightly inhibitory”.
The same measure, in the same setting: under `OC[C@H]1O[C@H](O[C@H]2[C@H](O)[C@@H](CO)OC(O)[C@H]2O)[C@@H](O)[C@@H](O)[C@@H]1O` (stereo partly drawn) [Man-a(1,3)-Man] stands “slightly inhibitory”.
For the molecule `OC[C@H]1O[C@H](OC[C@H]2OC(O)[C@@H](O)[C@@H](O[C@H]3O[C@H](CO)[C@@H](O)[C@H](O)[C@@H]3O)[C@@H]2O)[C@@H](O)[C@@H](O)[C@@H]1O` (stereo partly drawn) [Man-a(1,3:1,6)-mannotriose], in [1] (complete inhibition of 8 hemagglutination units of CML, rabbit erythrocytes), the “Minimum inhibitory concentration (MIC)” value turned out to be 2500 µM (≈ 1260 µg/mL). Moreover, the “effect of carbohydrate pre-incubation on CML-induced L929 cell death” value in the series with L929 cells is reported as “the cell inhibitory ratio was abruptly decreased”.
As for `OC[C@H]1O[C@H](OC[C@H]2OC(O)[C@@H](O)[C@@H](O)[C@@H]2O)[C@@H](O)[C@@H](O)[C@@H]1O` (stereo partly drawn) [Man-a(1,6)-Man], the “inhibition” value in [1] is “slightly inhibitory”. For the same molecule, the “effect of carbohydrate pre-incubation on CML-induced L929 cell death” value in the series with L929 cells is listed as “slightly more effective inhibitor than Man-a(1,3:1,6)-mannotriose”.
`CCC(CC)O[C@@H]1C=C(C(=O)O)C[C@H](N)[C@H]1NC(C)=O` [Oseltamivir Carboxylate]: the EC50 in the series on Influenza B (setting [2]) was 15 µM; with Influenza B (setting [3]) it was 8 µM. Besides, in the series with MDCK cells, the “Cytotoxicity Minimum cytotoxic concentration” value was above 100 µM. In addition, in “in vitro”, the CC50 is above 100 µM.
Regarding `NC(=O)c1ncn([C@@H]2O[C@H](CO)[C@@H](O)[C@H]2O)n1` [Ribavirin], the EC50 was 4.3 µM in the series with Influenza B (setting [2]), 9 µM with Influenza B (setting [3]), 250 µM in the series on Reovirus-1 and above 250 µM with Sindbis virus. Moreover, the “Cytotoxicity Minimum cytotoxic concentration” value with MDCK cells was above 100 µM. The same molecule had a Minimum cytotoxic concentration in the series on Vero cells above 250 µM.
`CC(N)C12CC3CC(CC(C3)C1)C2` (stereo not drawn) [Rimantadine]: the 50% effective concentration (EC50) in the series with Influenza B (setting [2]) and in the series with Influenza B (setting [3]) was above 200 µM in each case. The “Cytotoxicity Minimum cytotoxic concentration” value in the series with MDCK cells was 1000 µM. The CC50 in the series “in vitro” was 525 µM.
With `COC(=O)CC[C@H](NC(=O)[C@H](CC(=O)OC)NC(=O)OCc1ccccc1)C(=O)N[C@H](C(=O)N[C@@H](CC(=O)OC)C(=O)CF)C(C)C` [z-DEVD-fmk], in the series on L929 cells, the “effect of caspase inhibitor on CML-induced L929 apoptosis” value is “partially blocked apoptosis”.
Same read-out and setting: under `CC[C@H](C)[C@H](NC(=O)OCc1ccccc1)C(=O)N[C@@H](CCC(=O)OC)C(=O)N[C@H](C(=O)N[C@@H](CC(=O)OC)C(=O)CF)[C@@H](C)O` [z-IETD-fmk] (Cbz-IE(OMe)TD(OMe)-CH2F) stands “partially blocked apoptosis”; under `COC(=O)C[C@H](NC(=O)[C@H](C)NC(=O)[C@@H](NC(=O)OCc1ccccc1)C(C)C)C(=O)CF` [z-VAD-fmk] (Cbz-Val-Ala-Asp(OMe)-CH2F), “partially blocked apoptosis”.
In the case of Galanthus nivalis agglutinin [GNA], the “EC50 HIV-1” value with HIV-1 (IIIB) is 0.92 µg/mL. Moreover, the “EC50 HIV-2” value in the series on HIV-2 (strain ROD) is 0.78 µg/mL.
On to Lycoris radiate agglutinin [LRA], for which the “EC50 HIV-1” value in the series with HIV-1 (IIIB) is 0.79 µg/mL. In addition, in the series on HIV-2 (strain ROD), the “EC50 HIV-2” value is 0.59 µg/mL.
In the case of Scilla campanulata agglutinin [SCA], in the series with HIV-1 (IIIB), the “EC50 HIV-1” value was 4.6 µg/mL. The “EC50 HIV-2” value in the series with HIV-2 (strain ROD) is 8 µg/mL.
thyroglobulin: a glycoprotein: in series [1], the “inhibition” value is given as “inhibited the agglutination”.

As usually defined, the EC50 is the concentration that produces a half-maximal response.
